Experimental data as given in ChEMBL document CHEMBL1153971, “Design, synthesis, biological evaluation and molecular modelling studies of novel quinoline derivatives against Mycobacterium tuberculosis” (Bioorg Med Chem, 2009).
In brackets after ≈: the same amount, converted by molar mass.

How the values were obtained:
[1] = tested on: Mycobacterium tuberculosis; assay: Antimycobacterial activity against Mycobacterium tuberculosis H37Rv ATCC 27294 at 6.25 ug/mL by radiometric method; type: functional
[2] = tested on: Mycobacterium tuberculosis; assay: Antimycobacterial activity against Mycobacterium tuberculosis H37Rv ATCC 27294 assessed as growth index at 6.25 ug/mL after 5 days by radiometric method; type: functional
Outline: (§1)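 M. tuberculosis H37Rv (ATCC 27294) in a BACTEC 460 radiometric culture. A single 6.25 µg/mL dose was given on day 1. Growth index was read daily from day 1 to day 9 against an untreated culture and an isoniazid-treated culture under identical conditions. Three independent readings were taken. Compounds were dissolved in DMSO.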

[3] = tested on: Mycobacterium tuberculosis; assay: Antimycobacterial activity against Mycobacterium tuberculosis H37Rv ATCC 27294 assessed as growth index at 6.25 ug/mL after 3 days by radiometric method; type: functional; outline: as §1
[4] = tested on: Mycobacterium tuberculosis; assay: Antimycobacterial activity against Mycobacterium tuberculosis H37Rv ATCC 27294 assessed as growth inhibition at 6.25 ug/mL after 7 to 9 days by radiometric method; type: functional; settings: read-out: GI
Outline: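 Single-concentration screen against H37Rv (ATCC 27294) by the BACTEC 460 radiometric method. Compound was added once at 6.25 µg/mL on day one. […] DMSO was the vehicle.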

[5] = tested on: Mycobacterium tuberculosis; assay: Antimycobacterial activity against Mycobacterium tuberculosis H37Rv ATCC 27294 by radiometric method; type: functional
Outline: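 MIC against H37Rv by the BACTEC radiometric method. Five concentrations were tested: 6.25, […], 1.56, 0.78 and 0.39 µg/mL. Compounds were dissolved in DMSO.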

[6] = tested on: Mycobacterium tuberculosis; assay: Antimycobacterial activity against Mycobacterium tuberculosis H37Rv ATCC 27294 assessed as growth index at 6.25 ug/mL after 9 days by radiometric method; type: functional; outline: as §1
[7] = tested on: Mycobacterium tuberculosis; assay: Antimycobacterial activity against Mycobacterium tuberculosis H37Rv ATCC 27294 assessed as growth index at 6.25 ug/mL after 1 day by radiometric method; type: functional; outline: as §1
[8] = tested on: Mycobacterium tuberculosis; assay: Antimycobacterial activity against Mycobacterium tuberculosis H37Rv ATCC 27294 assessed as growth index at 6.25 ug/mL after 4 days by radiometric method; type: functional; outline: as §1
[9] = tested on: Mycobacterium tuberculosis; assay: Antimycobacterial activity against Mycobacterium tuberculosis H37Rv ATCC 27294 assessed as growth index at 6.25 ug/mL after 8 days by radiometric method; type: functional; outline: as §1
[10] = tested on: Mycobacterium tuberculosis; assay: Antimycobacterial activity against Mycobacterium tuberculosis H37Rv ATCC 27294 assessed as growth index at 6.25 ug/mL after 7 days by radiometric method; type: functional; outline: as §1
[11] = Cytotoxicity against human THP1 cells assessed as cell viability at 1 ug/100 mL after 24 hrs by MTT assay; type: cell-based; settings: THP-1 cells, read-out: Activity
Outline: (§2)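 Monocytic THP-1 cells were seeded at 10,000 cells/100 µL and cultured at 37 °C in 5% CO2. Compounds were added at 1 or 10 µg/100 µL, with medium plus DMSO as live control. After 24 or 72 h, MTT (stock 5 mg/mL) was added for 4 h, then isopropanol. Absorbance was read at 540 nm and reported as percent viability. Triplicates, mean of three readings.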

[12] = Cytotoxicity against human THP1 cells assessed as cell viability at 10 ug/100 mL after 24 hrs by MTT assay; type: cell-based; settings: THP-1 cells, read-out: Activity; outline: as §2
[13] = Cytotoxicity against human THP1 cells assessed as cell viability at 1 ug/100 mL after 72 hrs by MTT assay; type: cell-based; settings: THP-1 cells, read-out: Activity; outline: as §2
[14] = tested on: Mycobacterium tuberculosis; assay: Antimycobacterial activity against Mycobacterium tuberculosis H37Rv ATCC 27294 assessed as growth index at 6.25 ug/mL after 6 days by radiometric method; type: functional; outline: as §1
[15] = tested on: Mycobacterium tuberculosis; assay: Antimycobacterial activity against Mycobacterium tuberculosis H37Rv ATCC 27294 assessed as growth index at 6.25 ug/mL after 2 days by radiometric method; type: functional; outline: as §1
[16] = Cytotoxicity against human THP1 cells assessed as cell viability at 10 ug/100 mL after 72 hrs by MTT assay; type: cell-based; settings: THP-1 cells, read-out: Activity; outline: as §2

Compound: CCOC(=O)C(c1cccc2ccccc12)C(c1ccccc1)c1cc2cc(Br)ccc2nc1OC (mixture of isomers)
- inhibition at 6.25 µg/mL [1]: 0%

Compound: COC(=O)C(C(=O)N1CCOCC1)C(c1ccccc1)c1cc2cc(Br)ccc2nc1OC (centres undefined)
- inhibition at 6.25 µg/mL [1]: 5%

Compound: COc1nc2ccc(Br)cc2cc1C(c1ccccc1)n1cnc([N+](=O)[O-])c1 (centres undefined)
- inhibition at 6.25 µg/mL [1]: 14%

Compound: COC(=O)C(C(=O)N1CCCCC1)C(c1ccccc1)c1cc2cc(Br)ccc2nc1OC (centres undefined)
- inhibition at 6.25 µg/mL [1]: 11%

Compound: COc1nc2ccc(Br)cc2cc1C(NCc1ccncc1)c1ccccc1 (centres undefined)
- inhibition at 6.25 µg/mL [1]: 17%

Compound: COC(=O)C(C(=O)n1cccn1)C(c1ccccc1)c1cc2cc(Br)ccc2nc1OC (mixture of isomers)
- inhibition at 6.25 µg/mL [1]: 22%

Compound: COc1nc2ccc(Br)cc2cc1C(Nc1ccc2oc(=O)ccc2c1)c1ccccc1 (racemic)
- Growth_index [2]: 52
- Growth_index [3]: 37
- inhibition of growth at 6.25 µg/mL [4]: 92.5%
- MIC [5]: 6.25 µg/mL (≈ 12.8 µM)
- inhibition at 6.25 µg/mL [1]: 92.5%
- Growth_index [6]: 55
- Growth_index [7]: 15
- Growth_index [8]: 45
- Growth_index [9]: 53
- Growth_index [10]: 53
- viability at 24 h, 1 ug/100 mL [11]: 100%
- viability at 24 h, 10 ug/100 mL [12]: 100%
- viability at 72 h, 1 ug/100 mL [13]: 100%
- Growth_index [14]: 48
- Growth_index [15]: 27
- viability at 72 h, 10 ug/100 mL [16]: 100%

Compound: COc1nc2ccc(Br)cc2cc1C(c1ccccc1)n1ccc2ccccc21 (centres undefined)
- inhibition at 6.25 µg/mL [1]: 8%

Compound: COC(=O)C(C(=O)N1CCCC1)C(c1ccccc1)c1cc2cc(Br)ccc2nc1OC (centres undefined)
- inhibition at 6.25 µg/mL [1]: 5%

Compound: COc1nc2ccc(Br)cc2cc1C(c1ccccc1)N1CCN(c2cccc(C(F)(F)F)c2)CC1 (centres undefined)
- Growth_index [2]: 0
- Growth_index [3]: 0
- inhibition of growth at 6.25 µg/mL [4]: 100%
- MIC [5]: 6.25 µg/mL (≈ 11.2 µM)
- inhibition at 6.25 µg/mL [1]: 100%
- Growth_index [6]: 0
- Growth_index [7]: 1
- Growth_index [8]: 0
- Growth_index [9]: 0
- Growth_index [10]: 0
- viability at 24 h, 1 ug/100 mL [11]: 87%
- viability at 24 h, 10 ug/100 mL [12]: 97%
- viability at 72 h, 1 ug/100 mL [13]: 100%
- Growth_index [14]: 0
- Growth_index [15]: 0
- viability at 72 h, 10 ug/100 mL [16]: 97%

Compound: COc1nc2ccc(Br)cc2cc1C(c1ccccc1)N1CCOCC1 (centres undefined)
- inhibition at 6.25 µg/mL [1]: 69%

Compound: COc1nc2ccc(Br)cc2cc1C(c1ccccc1)N1CCCCC1 (centres undefined)
- inhibition at 6.25 µg/mL [1]: 53%

Compound: COc1nc2ccc(Br)cc2cc1C(c1ccccc1)n1nnnc1C (centres undefined)
- inhibition at 6.25 µg/mL [1]: 14%

Compound: COc1nc2ccc(Br)cc2cc1C(c1ccccc1)n1cccn1 (racemic)
- Growth_index [2]: 0
- Growth_index [3]: 0
- inhibition of growth at 6.25 µg/mL [4]: 99.5%
- MIC [5]: 6.25 µg/mL (≈ 15.9 µM)
- inhibition at 6.25 µg/mL [1]: 99.5%
- Growth_index [6]: 0
- Growth_index [7]: 1
- Growth_index [8]: 0
- Growth_index [9]: 0
- Growth_index [10]: 0
- viability at 24 h, 1 ug/100 mL [11]: 71%
- viability at 24 h, 10 ug/100 mL [12]: 75%
- viability at 72 h, 1 ug/100 mL [13]: 100%
- Growth_index [14]: 0
- Growth_index [15]: 0
- viability at 72 h, 10 ug/100 mL [16]: 98%

Compound: NNC(=O)c1ccncc1 [ISONIAZID]
- inhibition of growth at 6.25 µg/mL [4]: 99.3%

Compound: CCOC(=O)C1CCN(C(c2ccccc2)c2cc3cc(Br)ccc3nc2OC)CC1 (centres undefined)
- inhibition at 6.25 µg/mL [1]: 16%

Compound: COC(=O)C(C(=O)N1CCN(c2cccc(C(F)(F)F)c2)CC1)C(c1ccccc1)c1cc2cc(Br)ccc2nc1OC (centres undefined)
- inhibition at 6.25 µg/mL [1]: 8%

Compound: CCOC(=O)C1CCCN1C(c1ccccc1)c1cc2cc(Br)ccc2nc1OC (centres undefined)
- inhibition at 6.25 µg/mL [1]: 18%

Compound: COc1nc2ccc(Br)cc2cc1C(c1ccccc1)n1ccnc1 (racemic)
- Growth_index [2]: 34
- Growth_index [3]: 25
- inhibition of growth at 6.25 µg/mL [4]: 94.2%
- MIC [5]: 6.25 µg/mL (≈ 15.9 µM)
- inhibition at 6.25 µg/mL [1]: 94.2%
- Growth_index [6]: 56
- Growth_index [7]: 12
- Growth_index [8]: 28
- Growth_index [9]: 35
- Growth_index [10]: 35
- viability at 24 h, 1 ug/100 mL [11]: 74%
- viability at 24 h, 10 ug/100 mL [12]: 56%
- viability at 72 h, 1 ug/100 mL [13]: 67%
- Growth_index [14]: 33
- Growth_index [15]: 22
- viability at 72 h, 10 ug/100 mL [16]: 67%
